Results: ChEMBL document CHEMBL1144902, “Discovery, characterization, and structure-activity relationships studies of proapoptotic polyphenols targeting B-cell lymphocyte/leukemia-2 proteins” (J Med Chem, 2003)

How the values were obtained:
HeLa = assay: Inhibitory concentration in HeLa cells; format: functional, cell-based; settings: Homo sapiens
Method in brief: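 HeLa viability assay. Low-passage HeLa (passage 10–20) treated with compounds at 0, 1, 3, 10 and 100 µM; viability read out. Values given as mean with standard deviation, n = 4.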

ZR-75-1 = assay: Inhibitory concentration in ZR-75-1 cells; format: functional, cell-based; settings: Homo sapiens
Method in brief: (§1)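 XTT viability: MCF7 grown in DMEM/10% FBS with 10^-10 M insulin, 1 mM pyruvate, glutamine; ZR75-1 in RPMI/10% FBS with HEPES, 1 mM pyruvate, glutamine. 1000 cells/well seeded in triplicate, compounds at final 0, 1, 10 and 100 µM for 3 days. Then XTT (1 mg/mL) with 0.025 mM PMS added for 4 h. OD450 read, blank wells subtracted.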

Bcl-2-like protein 1 = Bcl-2-like protein 1 (Homo sapiens, UniProt Q07817); assay: Inhibitory concentration against Bcl-xl
MCF7S = assay: Inhibitory concentration in MCF-7 cells; format: functional, cell-based; settings: Homo sapiens; method in brief: as §1

Bcl-2-like protein 1, sequence (Q07817 whole entry): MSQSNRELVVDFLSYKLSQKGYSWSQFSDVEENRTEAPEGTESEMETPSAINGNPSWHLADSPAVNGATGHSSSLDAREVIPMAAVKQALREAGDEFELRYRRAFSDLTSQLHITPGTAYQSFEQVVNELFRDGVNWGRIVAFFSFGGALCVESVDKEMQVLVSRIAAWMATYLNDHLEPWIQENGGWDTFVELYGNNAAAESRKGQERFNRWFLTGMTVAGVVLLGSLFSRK

Structure (SMILES): O=c1c(O)cccc2cc(O)c(O)c(O)c12 [PURPUROGALLIN]
- IC50 (HeLa): 6.5 µM

Structure (SMILES): COc1cc2cccc(OC)c(=O)c2c(OC)c1OC
- IC50 (HeLa): > 100 µM

Structure (SMILES): COC(=O)c1cc(O)c(=O)c2cc(O)c(O)cc2c1
- IC50 (HeLa): 30 µM

Structure (SMILES): CCOC(=O)c1cc(O)c(=O)c2cc(O)c(O)cc2c1
- IC50 (HeLa): 51.5 µM
- IC50 (ZR-75-1): 50 µM

Structure (SMILES): Cc1cc2c(C(C)C)c(O)c(O)c(C=O)c2c(O)c1-c1c(C)cc2c(C(C)C)c(O)c(O)c(C=O)c2c1O [GOSSYPOL]
- IC50 (Bcl-2-like protein 1): 0.5 µM
- IC50 (MCF7S): 13.2 µM
- IC50 (ZR-75-1): 8.4 µM

Structure (SMILES): O=C(O)c1cc(O)c(=O)c2cc(O)c(O)cc2c1
- IC50 (HeLa): 22.9 µM

Structure (SMILES): COc1c(O)cc2cccc(OC)c(=O)c2c1OC
- IC50 (HeLa): > 100 µM
